Compound activity from PubChem.
Beta apoptosis: beta cell apoptosis inhibition; INS-1E cytokine-induced death, ATP luminescence, 48 h; percent of positive-control rescue, neutral wells zero; protection from apoptosis, % (no concentration beside the values); 0.8% of 300,000 active;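 active = Every replicate reaches about 75%, or at least half do and their mean reaches it too, limit read from the data; inconclusive = At least half of replicates reach the limit but their mean does not; inactive = Under half of replicates reach the limit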;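 also: higher means more ATP so stronger rescue from cytokine killing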
T cruzi inh: T. cruzi replication inhibition; T. cruzi beta-gal in NIH3T3, luminescence, 90 h; 1.4% of 300,000 active; inhibition, % (test concentration not listed); AID 1885;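 active = mean inhibition across valid replicates above about 55%, limit read from the data; inconclusive = mean below that limit but half or more replicates reach it; inactive = mean below it, under half of replicates reach it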;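 also: signal also drops with host cell toxicity which is not excluded here; higher percent means less beta-gal luminescence so fewer parasites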
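System – NIH/3T3 host cells with β-galactosidase reporter T. cruzi · Doses – single 50 nL compound addition per well in DMSO · Reagent – 5000 T. cruzi trypomastigotes/well · Medium – Low-serum DMEM with 2% FBS · Timing – ≥90 h infection period, 3 h prior cell attachment · Evaluation – parasite load inhibition, % · Technique – GalScreen luminescence, 60 min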
Bfl-1 A1 inh: inhibitors of the anti-apoptotic protein A1, read as caspase activation; MEF A1-2A-BIM cells, Caspase-Glo 3/7 luminescence, 3 h; percent of clofoctol response, vehicle zero; caspase activation, % (no concentration beside the values); 0.066% of 330,000 active; AID 2462;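 active = over half of replicate activation scores above 10%, or exactly half above 10 with the replicate mean above 10; inconclusive = replicate mean below 10 yet half the replicates above 10; inactive = over half of replicates below 10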
Calb FLC: affects C. albicans growth with fluconazole; C. albicans CaCi-2 (fluconazole-resistant clinical isolate) + fluconazole, Alamar Blue growth, 48 h; growth inhibition, % (test concentration not listed); AID 1979; 0.57% of 300,000 active;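 active = growth inhibition above about 58% in most replicates, limit read from the data, passing the limit was not always enough; inconclusive = exactly half the replicates above a set limit; inactive = most replicates below a set limit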;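 also: all wells also contain fluconazole at 8 µg/ml as a sub-toxic cotreatment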
CSC inhib: blocks cancer stem cells; cancer stem cell-like cells viability, luminescence; inhibition, % at 7.5 µM; 1.1% of 300,000 active; in the data active = inhibition above about 75%; inconclusive = no clear call, values can overlap the other calls; tested in HMLE shEcad cells
H9c2 TAG inh: triacylglycerol accumulation inhibition; H9c2 cells, Nile Red lipid (TAG) fluorescence; cells loaded with 200 µM oleic acid; inhibition, % at 12.5 µM; 0.66% of 230,000 active;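 active = pattern-corrected inhibition of lipid staining of at least 50% with the nuclear-stain viability signal not falling by more than 50%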
Numbers stand for hits; n = inactive; u = inconclusive; x = not tested or not shown. Only some compounds are listed: those with a hit (about 3.1% of all), similar ones and a draw of the others.

SMILES | Beta apoptosis | T cruzi inh | Bfl-1 A1 inh | Calb FLC | CSC inhib | H9c2 TAG inh
O=S1(=O)C=C(Sc2nc3cc(Cl)ccc3o2)c2ccccc21 | n | 65 | u | n | n | n
COc1cc(N)c(Cl)cc1C(=O)OCC(=O)NC(=O)NCc1ccco1 | n | x | n | x | n | n
CN1/C(=C\C(=S)Nc2ccccc2)C(C)(C)c2ccccc21 | 120 | n | n | n | n | x
CC(=O)Oc1ccc(C2=NN(c3ccccc3)C(c3ccccc3)C2)cc1 (stereo unspecified) | n | n | n | n | 108 | x
C[C@H](CO)N1C[C@H](C)[C@@H](CN(C)S(=O)(=O)c2ccc(F)cc2)Oc2ccc(NC(=O)CCN3CCOCC3)cc2C1=O | n | x | n | x | x | n
COc1cc(C(=O)NC2CCN(C)CC2)ccc1Nc1ncc2c(n1)N(C1CCCCC1)CCC(=O)N2C | x | x | x | x | x | 96
CCOc1ccc2oc(C(=O)NC3CCN(Cc4ccccc4)CC3)c(C)c2c1 | n | 61 | n | n | n | n
O=C(c1cnn2c(C(F)(F)F)cc(-c3cccs3)nc12)N1CCN(Cc2ccccc2)CC1 | n | 75 | n | n | n | n
Cc1cc(C)c(S(=O)(=O)/N=C2\C=C(Nc3ccc(C(=O)O)cc3)C(=O)c3ccccc32)c(C)c1 | 113 | n | n | n | x | x
O=[N+]([O-])c1cccc(NC(=S)Nc2nc(-c3ccccc3Cl)cs2)c1 | n | n | n | n | 86 | n
CCOc1ccc2c(c1)C(C)=CC(C)(C)N2S(=O)(=O)c1ccc(C)cc1 | x | n | x | 112.5 | x | n
CCCC(=O)N1CCC1(C)C(=O)NCc1ccccc1SC (stereo unspecified) | x | x | x | x | x | n
c1ccc(-c2cn3nc(-c4ccccc4)c(-c4ccccc4)nc3n2)cc1 | n | n | n | n | n | n
C#CC[N+]1(CC#Cc2ccccc2)CCCCC1 | n | n | n | n | n | n
CCON1C(=O)C2(CCCCC2)C(=O)C12C=CCCC2 (stereo unspecified) | x | x | x | x | x | n
Cc1ccc(N(C)S(=O)(=O)c2cccc(C(=O)NCC(c3ccco3)N3CCCC3)c2)cc1 (stereo unspecified) | n | x | n | x | x | n
CCOC(=O)N1CCc2c(sc(NC(=O)c3ccc(Cl)s3)c2C(N)=O)C1 | x | x | n | x | 86 | x
Cc1ccc(S(=O)(=O)c2nnn3c2nc(N2CCCCC2)c2ccccc23)cc1 | n | 61 | n | n | n | x
N/C(=N\OC(=O)c1cccc(Cn2cc(C(F)(F)F)ccc2=O)c1)c1ccccc1 | 113 | n | n | n | n | n
Cc1ccc(C)c(N2CCN(C(=O)c3ccc(Cn4c(=S)[nH]c5ccc(N6CCOCC6)cc5c4=O)cc3)CC2)c1 | n | 75 | n | n | n | n
CCOc1ccccc1/C=N\Nc1cnn(Cc2ccccc2)c(=O)c1Cl | n | 56 | n | n | n | x
Cc1ccc(NC(=O)Cn2c(=O)c3cccn3c3ccccc32)cc1 | n | n | n | n | n | x
Cc1c(C)n(Cc2ccccc2)c2ccc(C(=O)OCCN(C)C)cc12 | n | n | n | n | 85 | n
COC(=O)[C@@]1(C)[C@H]2C(=O)N(C)C(=O)[C@H]2[C@H]2CN(C)C(=NC3CCCCC3)N21 | x | x | x | x | x | n
O=C(NCC(O)CO)c1csc(Nc2cccc3ccccc23)n1 (stereo unspecified) | x | n | n | n | x | x
SMILES | Beta apoptosis | T cruzi inh | Bfl-1 A1 inh | Calb FLC | CSC inhib | H9c2 TAG inh
O=C(CCl)Nc1cccc(Oc2cnccn2)c1 | n | n | n | n | n | x
O=[N+]([O-])c1cccc(-c2cc(-c3cc(Br)ccc3O)[nH]n2)c1 | x | n | n | 84 | 97 | x
O=C(NCC1CCCO1)C(c1cccs1)N(Cc1ccccc1Cl)C(=O)c1ccc(-c2ccccc2)[nH]1 (stereo unspecified) | x | 74.2 | n | n | x | x
O=C(Cn1c2[n+](c3ccc(C(F)(F)F)cc31)CCCCC2)c1ccc2c(c1)OCCO2 | n | 67.7 | n | x | n | x
Cc1cc(C)nc(N2C(=O)CC(C(=O)O)NC2=NCCc2c[nH]c3ccccc23)n1 (stereo unspecified) | n | n | n | n | n | n
COc1ccc(NC(=O)c2ccc(COc3ccccc3Br)o2)cc1OC | n | n | n | n | 96 | x
COC(=O)C1CCN(Cc2ccc(OCCCN3CCN(c4ccc([N+](=O)[O-])cc4)CC3)cc2)CC1 | n | 61 | n | n | n | n
CCOC(=O)C1(C)CCN1C(=O)c1ccccc1OC(F)(F)F (stereo unspecified) | x | x | x | x | x | n
O=C1C2CC=CCC2C(=O)N1c1ccc(NCCc2ccccc2)c([N+](=O)[O-])c1 (stereo unspecified) | n | n | n | n | 80 | x
C=CCNc1nnc(SCC(=O)N2CCC(C(N)=O)CC2)s1 | x | n | n | n | n | n
O=C(CNS(=O)(=O)c1cccs1)NCCc1ccc(Cl)cc1 | n | n | n | n | n | x
CC1(C)CC(NC(=O)c2ccccc2)CC(C)(C)N1 | n | n | n | n | n | x
COc1ccc(O)c(/C=N/NC(=O)CN2CCS(=O)(=O)CC2)c1 | n | n | n | n | n | n
CN(Cc1ccccc1)C(=O)c1cc2ccccc2o1 | n | n | n | n | n | x
Cc1cccn2c(=O)c3cc(C(=O)NCCc4ccccc4)c(=N)n(Cc4ccco4)c3nc12 | n | n | n | n | n | x
CC(C)CCNC(=O)C1CCC(CNS(=O)(=O)c2cccc3nsnc23)CC1 (stereo unspecified) | n | 56 | n | n | n | x
Cc1ccnc(N2C(=O)c3cccc4c([N+](=O)[O-])ccc(c34)C2=O)c1 | n | 64 | n | n | 121 | x
CCCCCCSc1cccc(-c2nc3ccc(C)cn3c2NC2CCCCC2)c1 | n | n | n | n | n | n
Cc1ccc(NC(=O)c2nc[nH]c2C(=O)NCCN(CCNC(=O)c2[nH]cnc2C(=O)Nc2ccc(C)cc2)CCNC(=O)c2[nH]cnc2C(=O)Nc2ccc(C)cc2)cc1 | n | x | n | x | n | n
CCOC(=O)c1c(NC(=S)Nc2ccccc2)sc(C)c1C | n | n | n | n | n | x
ON=C(CCc1ccccc1)CCc1ccccc1 | x | x | x | x | x | n
Cc1cccc(N2CCN(C(=O)CSc3nc4ccccc4nc3N3CC(C)OC(C)C3)CC2)c1C (stereo unspecified) | n | n | n | n | n | x
Cc1onc(-c2ccccc2)c1C(=O)NC(=S)NNC(=O)c1cccnc1 | n | n | n | 100 | n | x
CCCCCCCCCCCCCCCC[N+](C)(C)CCN(Cc1ccc(OC)cc1)c1ncccn1 | 100 | x | n | x | 117 | n
O=C1C(=O)N(c2ccccn2)C(c2cccc(F)c2)/C1=C(/O)c1ccccc1 (stereo unspecified) | n | n | n | n | n | x
SMILES | Beta apoptosis | T cruzi inh | Bfl-1 A1 inh | Calb FLC | CSC inhib | H9c2 TAG inh
CCN(Cc1ccccc1)S(=O)(=O)c1ccc(C(=O)N(CCCN(C)C)c2nc3cc(C)cc(C)c3s2)cc1 | x | n | n | n | 101.5 | n
O=C(O)c1ccc(Nc2cnc3ccccc3n2)cc1 | n | n | n | 95 | n | n
CC1CCCC(C)N1C(=O)/C=C/c1ccc(S(=O)(=O)N2CCOCC2)cc1 (stereo unspecified) | x | x | x | x | x | n
CCc1ccc(S(=O)(=O)/N=C2/C=C(Sc3ncn[nH]3)C(=O)c3ccccc32)cc1 | 127 | x | n | x | 104 | x
OC(COc1ccc(OCc2ccccc2)cc1)CN1CCCCC1 (stereo unspecified) | n | 56 | n | n | n | x
COCCNc1nc(-c2cc(C)n(CCc3ccc(OC)cc3)c2C)cs1 | n | 60.3 | n | n | n | n
CC(c1ccc(Cl)cc1)n1c(-c2ccc3ccccc3n2)n[nH]c1=S (stereo unspecified) | n | n | n | 79.1 | n | x
CC(=NNc1nc2ccccc2o1)c1ncccn1 | x | x | x | x | x | 51
CCOc1cc(C)nc(N2CCC(C(=O)NC3CC3)CC2)n1 | x | x | x | x | x | n
CCCc1cc2c(=O)c(-c3ccc4c(c3)OCCO4)coc2cc1OC(=O)c1ccco1 | n | n | n | n | 88.7 | n
